# Experimental data from ChEMBL document CHEMBL1126266, “Dopaminergic and serotonergic activities of imidazoquinolinones and related compounds” (J Med Chem, 1992).
# Tests used:
# D(2) dopamine receptor [1] = molecular target: T1, D(2) dopamine receptor (Rattus norvegicus, UniProt P61169); assay: Ability to displace [3H]raclopride from dopamine receptor D2 in rat striatal homogenates.
# In short: (§1)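 Rat striatal homogenate (1:300) incubated with [3H]raclopride (80 Ci/mmol) 1 h at room temperature. Filtered over PEI-pretreated filters, rinsed with 50 mM Tris pH 7.4, counted by liquid scintillation. Nonspecific binding with 1 μM haloperidol. IC50 by log-probit analysis from at least four concentrations in triplicate; Ki calculated from IC50.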
# Rattus norvegicus [2] = assay: Percent change in DOPA levels in rat brain following 1 mg/kg administration.; format: functional
# In short: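 Upjohn CF-1 rats given drug or vehicle sc. Fifteen minutes later, m-hydroxybenzylhydrazine 100 mg/kg ip was given as decarboxylase inhibitor. Control and test groups (n = 6 each) compared by unpaired t test.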
# Rattus norvegicus [3] = assay: Percent change in 5-HTP levels in rat brain following 1 mg/kg administration.
# [4] = Dose required to reduce neuronal firing of DA cells by 50%; format: functional
# In short: (§2)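 Male Sprague-Dawley rats (280-330 g) anesthetized with chloral hydrate 400 mg/kg ip. Extracellular recording from substantia nigra pars compacta neurons (action potential >2.5 ms), site verified histologically. Drug in distilled water given iv via femoral vein. Firing rate measured by integrated ratemeter.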
# D(2) dopamine receptor [5] = molecular target: T1, D(2) dopamine receptor; assay: Compound was evaluated for its ability to displace [3H]raclopride from dopamine receptor D2 in rat striatal homogenates; in short: as §1
# [6] = molecular target: T2, 5-hydroxytryptamine receptor 1A (Homo sapiens) (UniProt P08908); assay: Dose required to reduce neuronal firing of 5-HT1A cells by 50%; format: functional
# T2 sequence (whole entry): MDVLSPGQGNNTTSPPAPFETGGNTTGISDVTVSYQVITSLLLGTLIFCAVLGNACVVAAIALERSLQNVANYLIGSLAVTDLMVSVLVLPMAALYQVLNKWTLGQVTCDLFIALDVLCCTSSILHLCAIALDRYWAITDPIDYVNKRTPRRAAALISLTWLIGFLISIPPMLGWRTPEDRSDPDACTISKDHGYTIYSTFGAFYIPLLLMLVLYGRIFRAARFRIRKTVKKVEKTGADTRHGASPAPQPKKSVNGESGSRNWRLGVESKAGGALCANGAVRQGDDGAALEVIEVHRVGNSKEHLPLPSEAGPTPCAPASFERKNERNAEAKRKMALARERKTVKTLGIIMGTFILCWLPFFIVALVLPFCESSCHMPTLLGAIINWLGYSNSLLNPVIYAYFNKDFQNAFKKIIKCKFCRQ
# In short: (§3)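 Male Sprague-Dawley rats (280-330 g) under chloral hydrate 400 mg/kg ip. Extracellular recording from dorsal raphe neurons (biphasic spikes, about 0.8–2.5 spikes/s), location confirmed by dye deposit. Drug in distilled water given iv via femoral vein.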
# D(2) dopamine receptor [7] = molecular target: T1, D(2) dopamine receptor; assay: Compound was evaluated for its ability to displace [3H]raclopride from Dopamine receptor D2 in rat striatal homogenates; in short: as §1
# Rattus norvegicus [8] = species on record: Rattus norvegicus; assay: Dose required to reduce neuronal firing of dopaminergic cells by 50%; format: functional; in short: as §2
# Rattus norvegicus [9] = species on record: Rattus norvegicus; assay: Dose required to reduce neuronal firing of serotonergic cells by 50%; format: functional; in short: as §3
# T1 sequence (P61169 whole entry): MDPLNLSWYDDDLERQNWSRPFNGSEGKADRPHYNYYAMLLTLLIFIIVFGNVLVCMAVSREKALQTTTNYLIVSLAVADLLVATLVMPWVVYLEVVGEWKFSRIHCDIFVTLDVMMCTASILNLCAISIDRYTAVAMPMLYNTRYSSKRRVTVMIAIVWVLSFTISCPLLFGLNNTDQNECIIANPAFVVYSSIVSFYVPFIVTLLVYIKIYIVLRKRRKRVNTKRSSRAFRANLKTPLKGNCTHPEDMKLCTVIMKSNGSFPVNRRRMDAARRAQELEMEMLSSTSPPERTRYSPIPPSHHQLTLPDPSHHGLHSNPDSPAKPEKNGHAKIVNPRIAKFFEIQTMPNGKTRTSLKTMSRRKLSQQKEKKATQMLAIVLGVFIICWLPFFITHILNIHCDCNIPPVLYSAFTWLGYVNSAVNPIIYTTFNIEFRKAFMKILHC
Structure (SMILES),Ki (D(2) dopamine receptor [1]) [nM],Change (Rattus norvegicus [2]) [%],Change (Rattus norvegicus [3]) [%],also measured
CCCN(CCC)C1Cc2cccc3c2N(CC3)C1.O=C(O)/C=C/C(=O)O (stereo not drawn),> 1000,-33,-13,
CCCN(CCC)C1Cc2cccc3c2N(C1)C(=O)OC3.Cl (stereo not drawn),292,-36,-13,
CCCN(CCC)C1Cc2cccc3c2N(C1)C(=O)C3=O (stereo not drawn),> 1000,-46,-7,
CCCN(CCC)C1Cc2cccc3ncn(c23)C1 (stereo not drawn),> 1000,-12,-7,ED50 [4]: 0.219 mg/kg
CCCN(CCC)C1Cc2cccc3c2N(C1)C(=O)CN3 (stereo not drawn),80,-37,-32,
CN(C)C1Cc2cccc3nc(O)n(c23)C1 (stereo not drawn),> 10000,,,
CCCN(CCC)C1Cc2cccc3[nH]c(=O)c(=O)n(c23)C1.Cl (stereo not drawn),150,-37,6,ED50 [4]: 0.088 mg/kg
CCCN(CCC)[C@H]1Cc2cccc3nc(O)n(c23)C1.Cl,,0.3,6.4,ED50 [4]: > 1 mg/kg; Ki (D(2) dopamine receptor [5]): > 1000 nM
CCCN(CCC)C1Cc2cccc3c2N(CC(=O)N3)C1.Cl (stereo not drawn),30,-52,16,ED50 [4]: 0.039 mg/kg
NC1Cc2cccc3nc(O)n(c23)C1 (stereo not drawn),> 10000,,,
CCCN(CCC)C1Cc2cccc3c2N(C1)C(=O)NC3 (stereo not drawn),> 1000,-13,-45,ED50 [6]: 0.0034 mg/kg; ED50 [4]: 0.212 mg/kg
CCCN(CCC)C1Cc2cccc3nc(O)n(c23)C1.Cl (stereo not drawn),207,-34,12,ED50 [6]: 0.34 mg/kg; ED50 [4]: 0.005 mg/kg
CCCCNC1Cc2cccc3[nH]c(=O)n(c23)C1 (stereo not drawn),,,,Ki (D(2) dopamine receptor [5]): > 10000 nM
CCCN(CCC)C1Cc2cccc3nc(C)n(c23)C1 (stereo not drawn),,,,Ki (D(2) dopamine receptor [7]): > 1000 nM
CCCN(CCC)C1Cc2cccc3nc(SC)n(c23)C1 (stereo not drawn),> 1000,,,
CCCN(CCC)C1Cc2cccc3c2n(c(=O)n3C)C1 (stereo not drawn),,,,Ki (D(2) dopamine receptor [5]): 924 nM
Br.CCCN(CCC)[C@@H]1Cc2cccc3nc(O)n(c23)C1,,-50,-1.2,Ki (D(2) dopamine receptor [5]): 68 nM; ED50 (Rattus norvegicus [8]): 1.4 µg/kg; ED50 (Rattus norvegicus [9]): 0.107 mg/kg

Structure (SMILES),Ki (D(2) dopamine receptor [1]) [nM],Change (Rattus norvegicus [2]) [%],Change (Rattus norvegicus [3]) [%],also measured
Oc1nc2cccc3c2n1CC(NCC1CC1)C3 (stereo not drawn),4000,,,
CN1CCc2cccc3c2[C@H]1Cc1ccc(O)c(O)c1-3 [APOMORPHINE],,-55,4,
CCCN(CCC)C1Cc2cccc3c2N(CCC3)C1 (stereo not drawn),35,,,
CCCN(CCC)C1Cc2cccc3ccn(c23)C1.O=C(O)/C=C/C(=O)O (stereo not drawn),210,-29,-14,ED50 [4]: 0.083 mg/kg
CCCN(CCC)C1Cc2cccc3oc(=O)n(c23)C1 (stereo not drawn),899,-27,-6,
CCCN(CCC)C1Cc2cccc3ccc(=O)n(c23)C1 (stereo not drawn),315,-40,-18,
CCCN(CCC)C1Cc2cccc3c2N(C1)C(=O)CC3 (stereo not drawn),83,-41,-48,
CCCCN(CCC)C1Cc2cccc3nc(O)n(c23)C1 (stereo not drawn),167,,,
CCCN(CCC)C1Cc2cccc3c2N(C1)C(=O)CO3.O=C(O)/C=C/C(=O)O (stereo not drawn),,-18,-12,
C=CCN(CC=C)C1Cc2cccc3nc(O)n(c23)C1 (stereo not drawn),> 10000,,,
C=CCNC1Cc2cccc3nc(O)n(c23)C1 (stereo not drawn),363,,,
CCCNC1Cc2cccc3nc(O)n(c23)C1.Cl (stereo not drawn),1040,,,ED50 [6]: 0.65 mg/kg; ED50 [4]: 0.036 mg/kg
CCCN(CCC)C1Cc2cccc3c2N(C1)C(=O)C3 (stereo not drawn),1080,-53,-11,
CCCCN(CCCC)C1Cc2cccc3nc(O)n(c23)C1 (stereo not drawn),> 10000,,,
CCCN(Cc1ccccc1)C1Cc2cccc3[nH]c(=O)n(c23)C1 (stereo not drawn),1910,,,
CCCN(CCC)C1Cc2cccc3nc(S)n(c23)C1 (stereo not drawn),40,-38,-7,
Oc1nc2cccc3c2n1CC(N(CC1CC1)CC1CC1)C3 (stereo not drawn),7730,,,
